HTRA1 inhibitor – HTRA1 serine protease inhibitors, primary screen, biochemical, fluorescence polarization, HTS. recombinant HTRA1, FP-rhodamine activity-based probe. 340,000 tested, 0.5% active. inhibition, % at 5.96 µM; in the data active = inhibition above about 36%;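 also: 0% = enzyme with DMSO and 100% = wells lacking enzyme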
rCAG binder – binders of r(CAG) RNA repeats, primary screen, biochemical, fluorescence; r(CAG) RNA repeat, TO-PRO-1 dye displacement fluorescence; inhibition, % at 3 µM; 370,000 tested, 1.3% active; AID 651821, 2012;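 active = inhibition above the plate cutoff, the mean of all test compounds on that plate plus 3 SD, cut at about 35% in these data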;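 also: 0% = DMSO alone and 100% = 100 µM mitoxantrone as full dye displacement; higher means more dye released from RNA so lower well fluorescence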
SIAE inh – human SIAE inhibitors, primary screen, biochemical, fluorescence polarization, FP-Rh probe, 1536-well HTS; 370,000 tested, 0.69% active; SIAE FP-Rh probe binding; inhibition, % at 9.66 µM;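 active = inhibition above a cutoff: mean of compounds within the control limits plus 3 SD of those, cut at about 17% in these data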;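 also: 0% = plate median of compound wells and 100% = probe without SIAE protein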
TCR CD3 inh – inhibitors of human TCR-CD3 interaction, primary screen, biochemical, fluorescence, TAMRA-labeled TCR probe; T-cell receptor (TCR); inhibition, % at 9.4 µM; 360,000 tested, 0.37% active; in the data active = inhibition above about 19%;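 also: recombinant mutant TCR 2C K166C tagged with TAMRA read by polarization; 0% = receptor in buffer alone and 100% = receptor with positive control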
mABHD4 FP – ABHD4 inhibitors, primary screen, biochemical, fluorescence polarization, mouse | (Lyso)-N-acylphosphatidylethanolamine lipase (Mus musculus), Q8VD66 | purified mABHD4, FP-Rh probe fluorescence polarization | inhibition, % at 8.92 µM | 370,000 tested, 0.54% active;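 active = inhibition exceeding the mean over every tested compound plus 3 SD, cut at about 30% in these data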;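 also: 0% = plate median of compound wells and 100% = S159A mutant with DMSO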
Target sequence (Q8VD66 whole entry, looked up): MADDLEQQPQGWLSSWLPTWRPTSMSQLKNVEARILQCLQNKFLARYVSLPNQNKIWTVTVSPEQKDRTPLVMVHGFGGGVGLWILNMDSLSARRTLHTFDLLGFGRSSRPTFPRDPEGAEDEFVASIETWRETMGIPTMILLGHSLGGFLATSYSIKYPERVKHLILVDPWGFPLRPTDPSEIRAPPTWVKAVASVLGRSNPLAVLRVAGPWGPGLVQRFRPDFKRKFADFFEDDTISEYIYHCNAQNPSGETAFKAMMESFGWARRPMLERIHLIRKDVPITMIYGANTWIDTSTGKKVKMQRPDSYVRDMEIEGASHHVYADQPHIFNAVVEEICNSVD
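Assay system: wild-type mouse ABHD4 protein; compound: single nominal dose of 8.92 µM, 0.89% DMSO final; schedule: 45 min + 60 min at 25 °C; measured by: FP readout, ex 525 nm / em 598 nm; evaluation: % inhibition of FP-Rh probe binding versus controls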
HTRA1 conf – HTRA1 protease inhibitors, retest, confirmation, biochemical, fluorescence polarization; 1,600 tested, 66% active; shares compounds with HTRA1 inhibitor; recombinant HTRA1, FP-rhodamine activity-based probe; inhibition, % at 5.96 µM; AID 540248, 2011;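 active = mean inhibition over three repeats above a set limit taken from the earlier primary screen, cut at about 37% in these data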;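 also: 0% = HTRA1 with DMSO and 100% = wells lacking HTRA1; inhibitors block probe binding so polarization drops and inhibition rises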
* = called active by the depositor. The list is not random: actives were taken first. Their share in the collection is about 2.5%.

What do the screens show for `CN(C)c1ccnc2c[cH-]cc12.[Fe].c1ccc(-[c-]2[c-](-c3ccccc3)[c-](-c3ccccc3)[c-](-c3ccccc3)[c-]2-c2ccccc2)cc1` (stereo unspecified)?
HTRA1 inhibitor: 37*; rCAG binder: 7; SIAE inh: 9; TCR CD3 inh: 5; mABHD4 FP: 26; HTRA1 conf: 57*

Results for Cc1cc2nc3c(=O)n(C4CCCCC4)c(=O)[nH]c3nc2cc1N ?
HTRA1 inhibitor: 58*; rCAG binder: -74; SIAE inh: 12; TCR CD3 inh: -3; mABHD4 FP: 25; HTRA1 conf: 28

Results for Cc1cccc(C)c1NC(=S)NCCc1ccc(O)c(O)c1 ?
HTRA1 inhibitor: 48*; rCAG binder: -1; SIAE inh: 9; TCR CD3 inh: 2; mABHD4 FP: 15; HTRA1 conf: 109*

Results for Cc1cc(-c2ccco2)n(CC(=O)NCc2ccccc2)n1 ?
HTRA1 inhibitor: 2; rCAG binder: 2; SIAE inh: 7; TCR CD3 inh: 0; mABHD4 FP: 5

How did CCOc1ccc(C(C)NC(=O)Nc2ccc(F)cc2F)cc1 (stereo unspecified) do in these assays?
HTRA1 inhibitor: -4; rCAG binder: -1; SIAE inh: -4; TCR CD3 inh: -3; mABHD4 FP: 0

What do the screens show for `CCCCCc1c2c(cc(O)c1C(=O)O)OC(=O)c1c(cc(OC)cc1C(=O)CCCC)O2`?
HTRA1 inhibitor: -35

What do the screens show for `CC(O)(c1cccc(F)c1)c1nc(-c2cccc(C(=O)O)c2)cs1` (stereo unspecified)?
rCAG binder: 6; SIAE inh: 2; TCR CD3 inh: -3; mABHD4 FP: -13

What do the screens show for `CCS(=O)(=O)c1ccc(OC)c(N=Nc2ccc(O)c3ncccc23)c1`?
HTRA1 inhibitor: 45*; rCAG binder: 5; SIAE inh: 4; TCR CD3 inh: 3; mABHD4 FP: 21; HTRA1 conf: 31

What do the screens show for `O=c1[nH]c2ccc(Cl)cc2c(-c2ccccc2)c1SC(=S)N1CCOCC1`?
HTRA1 inhibitor: 42*; rCAG binder: 3; SIAE inh: -9; TCR CD3 inh: 7; mABHD4 FP: 6; HTRA1 conf: -26

Results for CCOC(=O)COn1c(=O)c(-c2cccs2)[n+]([O-])c2ccccc21 ?
HTRA1 inhibitor: 42*; rCAG binder: 2; SIAE inh: 0; TCR CD3 inh: -7; mABHD4 FP: 8; HTRA1 conf: 10

What do the screens show for `COc1ccccc1NC(=O)CCN1C(=O)/C(=C/c2cc(OC)c(OC)c(OC)c2)SC1=S`?
HTRA1 inhibitor: 2; rCAG binder: -1; SIAE inh: 6; TCR CD3 inh: -12; mABHD4 FP: 5

How did COc1cccc(/C=N/NC(=O)c2c(C)nc3ccc(Br)cn23)c1O do in these assays?
HTRA1 inhibitor: 54*; HTRA1 conf: 52*

What do the screens show for `COc1ccc(C=O)cc1CSc1ccccn1`?
HTRA1 inhibitor: -8; rCAG binder: 2; SIAE inh: 6; TCR CD3 inh: 2; mABHD4 FP: 6

Results for COc1ccc2cc(CO)n(C)c2c1 ?
HTRA1 inhibitor: 42*; rCAG binder: 6; SIAE inh: 11; TCR CD3 inh: 7; mABHD4 FP: 2; HTRA1 conf: 23

What do the screens show for `Cc1nc(SCC(=O)NC2CCS(=O)(=O)C2)c2c3c(sc2n1)CCCC3` (stereo unspecified)?
HTRA1 inhibitor: -4; rCAG binder: 2; SIAE inh: 13; TCR CD3 inh: 1; mABHD4 FP: 0

Results for CCOc1ccccc1/C=C/c1nc2ccccc2[nH]c1=O ?
HTRA1 inhibitor: 40*; rCAG binder: 2; SIAE inh: 1; TCR CD3 inh: 8; mABHD4 FP: 6; HTRA1 conf: -8

Results for CCN1C(=O)c2ccccc2S(=O)(=O)c2ccc(C(=O)NC(C)C)cc21 ?
HTRA1 inhibitor: 4; rCAG binder: -5; SIAE inh: -7; TCR CD3 inh: 1; mABHD4 FP: -1

What do the screens show for `O=C(/C=C/c1ccc(O)c(O)c1)OCCc1ccccc1`?
HTRA1 inhibitor: 64*; rCAG binder: 21; SIAE inh: -7; TCR CD3 inh: 3; mABHD4 FP: 16; HTRA1 conf: 71*

Results for O=C(N/N=C/c1cc(Br)c(Br)o1)c1ccc2c(c1)OCCO2 ?
HTRA1 inhibitor: 5; rCAG binder: 27; SIAE inh: 7; TCR CD3 inh: 9; mABHD4 FP: 6

What do the screens show for `Cc1cc(N)ccc1N1CCCC1`?
HTRA1 inhibitor: 82*

What do the screens show for `C[C@]12CCC[C@H](O1)c1c(cc3c(c1O)C(=O)c1c(O)cc(O)cc1C3=O)O2`?
HTRA1 inhibitor: 37*; rCAG binder: 4; SIAE inh: -18; TCR CD3 inh: -2; mABHD4 FP: 2; HTRA1 conf: 62*

How did O=Cc1ccc(O)c2ncccc12 do in these assays?
HTRA1 inhibitor: 36*; HTRA1 conf: 60*

What do the screens show for `COC(=O)C1=C(C)NC(=O)/C1=C\c1cc(C)n(-c2cc(C)cc(C)c2)c1C`?
HTRA1 inhibitor: 53*; rCAG binder: 16; SIAE inh: 3; TCR CD3 inh: -6; mABHD4 FP: 16; HTRA1 conf: 35

How did Cc1cccc(C)c1-n1nnnc1C1c2ccccc2C(=O)N1CCC(C)C (stereo unspecified) do in these assays?
rCAG binder: -2; SIAE inh: 0; TCR CD3 inh: -6; mABHD4 FP: 2

How did CC1(C)C=Cc2c(c3c(c4c(=O)c(-c5ccc(O)cc5)coc24)OC(C)(C)CC3)O1 do in these assays?
HTRA1 inhibitor: 36*; rCAG binder: 7; SIAE inh: -3; TCR CD3 inh: 7; mABHD4 FP: 0; HTRA1 conf: 20

How did O=C(CCCCn1c(=O)[nH]c2ccsc2c1=O)NCCc1ccccc1 do in these assays?
HTRA1 inhibitor: 4; rCAG binder: -6; SIAE inh: 3; TCR CD3 inh: 10; mABHD4 FP: 3

Results for CC(C)n1cnnc1SCC(=O)Nc1cccnc1Cl ?
HTRA1 inhibitor: 0; rCAG binder: 2; SIAE inh: 2; TCR CD3 inh: 6; mABHD4 FP: 2

Results for Nc1c(C(=O)N2CCOCC2)oc2ccccc12 ?
HTRA1 inhibitor: 5; rCAG binder: -1; SIAE inh: 5; TCR CD3 inh: 7; mABHD4 FP: -1

Results for O=C(/C=C/c1ccc([N+](=O)[O-])cc1)c1cccs1 ?
HTRA1 inhibitor: 8; rCAG binder: -1; SIAE inh: 4; TCR CD3 inh: -3; mABHD4 FP: -4
